From PubChem BioAssay AID652000 (Sanford-Burnham Center for Chemical Genomics, 2013)
The campaign covered roughly 2,400 compounds. Fewer than 10 were called active.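 How the source made its calls: active means activation of at least 50%; inactive means the rest.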 Only a sample is shown.

Target: G-protein coupled receptor 183 (Homo sapiens) (UniProt P32249)
Test: EBI2 agonist activity of antagonist hits, confirmation, counter-screen for EBI2 antagonist project, cell-based, single concentration, agonist mode, luminescence (AID 652000)
Settings: EBI2-expressing cells, 60 min, at 5 µM, hits give high values, 0% vehicle, 100% 7α,25-dihydroxycholesterol control
In short: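 System: beta-arrestin recruitment reporter cells, agonist mode. Amount: 1500 cells in each well. Probe or stimulus: no added oxysterol for test compounds. Compound: single concentration, 2.5 nL of 10 mM stock. Timing: 37°C overnight seeding and 60-min compound, 25°C dark 60-min detection. Signal: luminescence. Benchmarks: 7alpha,25-OHC positive control.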

Sequence of G-protein coupled receptor 183 (Homo sapiens) (P32249 whole entry, looked up): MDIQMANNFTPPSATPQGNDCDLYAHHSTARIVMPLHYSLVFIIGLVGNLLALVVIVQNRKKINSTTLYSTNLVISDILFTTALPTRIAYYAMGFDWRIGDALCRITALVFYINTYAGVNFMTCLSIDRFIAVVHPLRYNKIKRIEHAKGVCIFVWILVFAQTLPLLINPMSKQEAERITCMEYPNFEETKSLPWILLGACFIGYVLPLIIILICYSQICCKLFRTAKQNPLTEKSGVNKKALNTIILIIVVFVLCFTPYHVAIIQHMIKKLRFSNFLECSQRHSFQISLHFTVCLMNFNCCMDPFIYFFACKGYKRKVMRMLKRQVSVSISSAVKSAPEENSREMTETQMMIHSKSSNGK

SMILES	activation
COc1ccc(-n2c(Cc3cccn3C)nnc2SCC(=O)Nc2cc(C)cc(C)c2)cc1	0.66% (inactive)
COc1ccc([C@H]2CC(=O)C=C(/C=C/c3ccc(Cl)cc3)C2)cc1	-0.43% (inactive)
COc1ccccc1CCNC(=O)C1CCN(C(=O)/C=C/c2ccccc2)CC1	-0.16% (inactive)
COc1ccc(C(c2nnnn2C2CCCC2)N2CCN(C/C=C/c3ccccc3)CC2)cc1 (stereo not given)	-0.25% (inactive)
CN1CCc2ccccc2C1Cc1ccccc1NC(=O)c1sc2ccccc2c1Cl (stereo not given)	-0.98% (inactive)
Cc1ccc(-n2ncc3c(=O)n(-c4ccc(C)c(C)c4)c(-c4ccco4)nc32)cc1	-1.66% (inactive)
O=C(Nc1ccc(S(=O)(=O)N2CCCCC2)cc1)C1CC(=O)N(c2ccc(F)cc2)C1 (stereo not given)	0.98% (inactive)
O=C(c1cc(=O)c2ccccc2o1)N1CCN(c2ccccc2)CC1	2.48% (inactive)
CCCC1CCC(=NNC(=S)NCCc2ccccc2)CC1 (stereo not given)	-1.07% (inactive)
Cc1cccc(N=C2NC(=O)/C(=C/c3cn(C)c4ccccc34)S2)c1	-0.07% (inactive)
COc1ccc(-c2cc(NC=O)c3ncc(-c4cccc(C(=O)N(C)C)c4)n3c2)c(OC)c1	-1.02% (inactive)
Cc1ccc(CSCCNC(=O)CN(c2ccc(F)cc2)S(C)(=O)=O)cc1	0.84% (inactive)
CC(C)N(Cc1ccccc1)C(=S)Nc1ccc(OC(F)F)cc1	0.07% (inactive)
CC(C)Cc1ccc(-c2cc3nc(NCc4cccc(Cl)c4)ccn3n2)cc1	-1.2% (inactive)
CCOC(=O)N1CCN(C(=O)CSc2ccc(Cl)cc2)CC1	2.07% (inactive)
Cc1ccc(SCC(=O)N2CCN(c3ccc(F)cc3)CC2)cc1	4.12% (inactive)
CC(=O)/C(=N\Nc1ccc(Cl)cc1Cl)Sc1cccc2cccnc12	-1.34% (inactive)
O=C(NCc1ccc(Cl)cc1)c1cc(=O)nc2sc(-c3ccccc3)nn12	-0.48% (inactive)
COc1ccc(OC)c(C(=O)c2coc3ccc(O)c(CN4CCOCC4)c23)c1	0.62% (inactive)
O=C(/C=C/c1cccc(C(F)(F)F)c1)N1CCN(c2ccccn2)CC1	-0.93% (inactive)
Cc1cccc(OCC(O)CN2CCN(S(=O)(=O)c3ccc(C)cc3C)CC2)c1 (stereo not given)	-0.98% (inactive)
COc1ccc(-c2cn(-c3ccc(OC)cc3)c(=S)[nH]2)cc1	1.66% (inactive)
O=C(CSc1ccccc1)Nc1cc(Cl)ccc1Oc1ccccc1	-1.48% (inactive)
CCC(C)(C)NC(=O)c1cc([N+](=O)[O-])ccc1N1CCCCC1	-1.43% (inactive)
CCOC(=O)N1CCN(C(=O)COc2ccc(Br)cc2)CC1	1.84% (inactive)
O=C(NCCNc1ccc([N+](=O)[O-])cc1)c1cccc2c(Br)cccc12	0.12% (inactive)
COc1ccccc1N1CCN(C(=O)c2cc(-c3ccc(Br)cc3)on2)CC1	1.43% (inactive)
Cc1cccc(C)c1-n1nnnc1C(CCc1ccccc1)N1CCN(C/C=C/c2ccccc2)CC1 (stereo not given)	-1.39% (inactive)

SMILES	activation
O=C(CCc1ccccc1)NNC(=O)COc1ccc(Cl)cc1	0.21% (inactive)
COc1ccc(-c2nc(N)ncc2-c2ccc(Cl)cc2)c(O)c1	1.03% (inactive)
COc1cc(/C=C(\C#N)C(=O)Nc2ccc3ccccc3c2)c([N+](=O)[O-])cc1OC	-0.75% (inactive)
O=C(COc1ccc(Cl)cc1)N1CCN(S(=O)(=O)c2ccc(Cl)cc2)CC1	1.62% (inactive)
O=C(c1ccc(-n2cnnn2)cc1)N1CCN(C(c2ccccc2)c2ccccc2)CC1	1.53% (inactive)
Cc1cc(OCCOc2cccc3cccnc23)c(C)cc1Cl	1.3% (inactive)
COc1ccc(C(C(=O)NC2CCCCC2)N(C(=O)c2snc(C(N)=O)c2N)c2ccccc2OC)cc1 (stereo not given)	1.3% (inactive)
CCCCN=C1C([N+](=O)[O-])=CC=C2C1=NC1(CCCCC1)N2O	-0.38% (inactive)
c1ccc(C(c2ccccc2)N2CCN(Cc3nnnn3C3CCCCC3)CC2)cc1	0.25% (inactive)
COc1ccc(/C=N/N=C/c2c[nH]c(=O)c(C#N)c2Nc2ccccc2)cc1	-1.52% (inactive)
COc1ccc(N(CC(=O)Nc2cc(OC)ccc2OC)S(=O)(=O)c2c(C)noc2C)cc1	1.12% (inactive)
Cc1ccc(S(=O)(=O)NCCNC(C)c2ccc(Br)cc2)cc1 (stereo not given)	0.98% (inactive)
Cc1cccc(-n2c(O)c(C=Nc3ccccc3N)c(=O)[nH]c2=O)c1	-2.25% (inactive)
O=C(/C=C/c1cccc([N+](=O)[O-])c1)N1CCN(Cc2ccccc2)CC1	-0.29% (inactive)
O=c1[nH]c(CN2CCN(S(=O)(=O)c3ccc4c(c3)OCCO4)CC2)nc2sc3c(c12)CCCC3	-1.11% (inactive)
O=C(NCCCc1ccccc1)C1CCC(=O)N(CCc2ccc(Cl)cc2)C1 (stereo not given)	1.57% (inactive)
COc1ccc(C(=O)/C=C/c2ccc(OC3CSC3)cc2)cc1	2.89% (inactive)
CCOC(=O)C1CCN(C(=O)COc2cc(C)c(Br)c(C)c2)CC1	2.25% (inactive)
N#Cc1ccc(C2=CC(=O)C[C@H](c3ccc(Cl)cc3)C2)cc1	1.84% (inactive)
COc1cccc(NC(=O)Cn2c3ccc(F)cc3c3nc4n(c(=O)c32)CCS4)c1	0.89% (inactive)
COc1ccc2cc(C3=CC(=O)C[C@H](c4ccc5c(c4)OCO5)C3)ccc2c1	-1.39% (inactive)
CCC(c1nnc(SCC(=O)NNC(=O)c2ccccc2)n1Cc1ccccc1)N(C)C (stereo not given)	-1.34% (inactive)
Cc1cc(C)c2c(=O)n3c(nc2c1)C(CC(C)C)NC(=O)c1cc2ccccc2cc1-3 (stereo not given)	0.75% (inactive)
COc1ccc(OCC(=O)N2CCN(C(=O)c3cccs3)CC2)cc1	1.48% (inactive)
CCN1CCN(C(=O)CSc2ccc(C)cc2)CC1	0.02% (inactive)
Cc1ccc(OCC(=O)N2CCN(S(=O)(=O)c3ccc(Cl)s3)CC2)cc1C	1.84% (inactive)
CCCCC(=O)N(C)c1c(CC)nc2c(OCc3ccc(Cl)cc3Cl)cccn12	-1.02% (inactive)
